Measured values gathered from unrelated publications.
Each line is one published result; the experiments were not run side by side.
Target: Aurora kinase B (AURKB, Homo sapiens, UniProt Q96GD4)
Observed: enzyme activity

COc1cc(Cl)c(C(=O)N[C@@H](CN[C@H]2CC[C@@H](N)CC2)Cc2ccc(C#N)cc2)cc1-c1ccc(CN[C@H](C)c2ccc(C)cc2)o1 — remaining activity (inhibitor; 1 µM): 96%
Cc1cnc(NC2CCOCC2)nc1-n1cnc(C(=O)NC(CN)c2cc(F)cc(Cl)c2)c1 (stereo not shown) — remaining activity (inhibitor; radiometric; 1 µM): 84%
CC(C)(C)c1nc2c(s1)c1nc(N)ncc1c1ccc(NS(=O)(=O)c3c(F)cccc3F)c(F)c12 — remaining activity (inhibitor; radiometric; 1 µM): 90%
Cc1nn(CC(F)(F)F)cc1Nc1ncc(Br)c(NCc2ccc(S(N)(=O)=O)cc2)n1 — remaining activity (inhibitor; radiometric; 1 µM): 87%
CC(C)(C)C(=O)c1sc(NC2CCCCC2)nc1N — remaining activity (inhibitor; 10 µM): 107%
COc1cc2ncnc(Nc3ccc(F)c(Cl)c3)c2cc1OCCCN1CCOCC1 — remaining activity (0.5 µM): 106%
O=C(NCCCNc1nc(Nc2cccc(NC(=O)N3CCCC3)c2)ncc1Br)C1CCC1 — remaining activity (inhibitor; radiometric; 1 µM): 5%
O=c1cc(-c2cccc3c2Sc2ccccc2S3)oc(N2CCOCC2)c1 — remaining activity (inhibitor; 0.5 µM): 95.8%
COc1cc(Nc2cnc(C#N)c(O[C@H](C)CN(C)C)n2)ncc1-c1cnn(C)c1 — remaining activity (inhibitor; radiometric; 10 µM): 53%
O=C1Nc2ccc(Cl)cc2C1=Cc1cc(Cl)c(O)c(Cl)c1 — remaining activity (0.5 µM): 9.19%
Nc1nc(Nc2ccccc2)sc1C(=O)c1c(F)cccc1F — remaining activity (inhibitor; 10 µM): 24%
Cc1nn(CC(F)(F)F)cc1Nc1nccc(NCCc2cnc[nH]2)n1 — remaining activity (inhibitor; radiometric; 1 µM): 71%
Cc1sc(C(=O)NC2COC2)cc1-n1cc(NC(=O)Nc2c(F)cccc2Cl)cn1 — remaining activity (inhibitor; 10 µM): 96.4%
O=C(NCCCNc1nc(Nc2cccc(CN3CCOCC3)c2)ncc1C1CC1)C1CCC1 — remaining activity (inhibitor; radiometric; 1 µM): 5%
O=C(Nc1cnn(-c2csc(C(=O)NC3COC3)c2)c1)Nc1ccccc1Cl — remaining activity (inhibitor; 5 µM): 93%
Cc1nn(CC(F)(F)F)cc1Nc1ncc(C2CC2)c(NCc2ccc(S(N)(=O)=O)cc2)n1 — remaining activity (inhibitor; radiometric; 1 µM): 102%
FC(F)c1nc2ccccc2n1-c1nc(N2CCOCC2)nc(N2CCOCC2)n1 — remaining activity (inhibitor; 10 µM): 94%
Cc1ccc(Nc2nccc(N(C)c3ccc4c(C)n(C)nc4c3)n2)cc1S(N)(=O)=O — remaining activity (inhibitor; 0.5 µM): 64.6%
Cc1nn(CC(F)(F)F)cc1Nc1ncc(Br)c(NCCCNC(=O)C2CCC2)n1 — remaining activity (inhibitor; radiometric; 1 µM): 38%
